Source: PubChem BioAssay
The list is not random: actives were taken first. Their share in the collection is about 1.5%.
HTRA1 inhibitor: HTRA1 (human) protease inhibition; Q92743; recombinant HTRA1, FP-rhodamine activity-based probe, fluorescence polarization; 340,000 tested, 0.5% active; AID 504803; inhibition, % at 5.96 µM; in the data active = inhibition above about 36%
SIAE primary: blocks human sialic acid acetylesterase; inhibition, % at 9.66 µM; 370,000 tested, 0.69% active; SIAE FP-Rh probe binding, fluorescence polarization; Q9HAT2;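 active = inhibition above a cutoff: mean of compounds within the control limits plus 3 SD of those, cut at about 17% in these data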
ABHD4 inh: ABHD4 (mouse) inhibition, primary FP screen. Q8VD66. inhibition, % at 8.92 µM. purified mABHD4, FP-Rh probe fluorescence polarization. 370,000 tested, 0.54% active;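 active = inhibition exceeding the mean over every tested compound plus 3 SD, cut at about 30% in these data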
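Assay system: mABHD4 protein; medium: HEPES pH 7.0, NaCl, Pluronic buffer; dosing: 8.92 µM, single dose; schedule: 45 min + 60 min at 25 °C; signal: FP readout, ex 525 nm / em 598 nm; read-out: normalized percent inhibition of probe labeling; repeats: single replicate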
DAGLB inh: blocks human DAGLB lipase activity | Q8NCG7 | HEK293T DAGLB membrane lysate, EnzChek fluorogenic substrate | inhibition, % at 5.17 µM | 340,000 tested, 0.059% active | AID 504411; in the data active = inhibition above about 34%
Target sequence (Q8NCG7 whole entry, looked up): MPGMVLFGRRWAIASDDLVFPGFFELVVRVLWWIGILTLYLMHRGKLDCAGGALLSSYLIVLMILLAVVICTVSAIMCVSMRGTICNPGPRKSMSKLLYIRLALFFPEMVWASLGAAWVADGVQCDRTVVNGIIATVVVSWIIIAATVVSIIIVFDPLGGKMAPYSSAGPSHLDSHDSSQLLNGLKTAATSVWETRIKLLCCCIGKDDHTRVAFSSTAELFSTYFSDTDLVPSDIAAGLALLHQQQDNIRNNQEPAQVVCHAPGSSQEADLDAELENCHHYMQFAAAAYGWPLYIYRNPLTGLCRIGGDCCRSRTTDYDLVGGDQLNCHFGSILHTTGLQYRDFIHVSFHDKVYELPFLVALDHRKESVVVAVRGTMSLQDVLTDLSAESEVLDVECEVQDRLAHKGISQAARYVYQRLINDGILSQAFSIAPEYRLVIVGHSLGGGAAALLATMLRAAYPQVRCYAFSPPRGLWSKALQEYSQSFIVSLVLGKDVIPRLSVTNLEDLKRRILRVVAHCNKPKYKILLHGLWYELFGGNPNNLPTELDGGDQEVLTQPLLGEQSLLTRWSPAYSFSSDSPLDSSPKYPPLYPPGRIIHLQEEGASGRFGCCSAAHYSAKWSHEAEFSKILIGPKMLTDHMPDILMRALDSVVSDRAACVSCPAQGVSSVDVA
TCR CD3 inh: human TCR-CD3 binding inhibition. 360,000 tested, 0.37% active. TAMRA-labeled TCR probe fluorescence, biochemical. AID 651800. inhibition, % at 9.4 µM; in the data active = inhibition above about 19%;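 also: recombinant mutant TCR 2C K166C tagged with TAMRA read by polarization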
ABHD4 confirm: ABHD4 (mouse) inhibition, FP confirmation. shares compounds with ABHD4 inh. purified mABHD4, FP-Rh probe fluorescence polarization. inhibition, % at 8.92 µM. 1,800 tested, 55% active. AID 720658;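 active = mean inhibition across replicates above the hit cutoff set in the primary screen, cut at about 30% in these data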
Hits are given with their value.

Screening CNCc1ccccc1Sc1cc(O)ccc1O returned HTRA1 inhibitor inactive, SIAE primary inactive, ABHD4 inh 49.9, DAGLB inh inactive, TCR CD3 inh inactive and ABHD4 confirm 62.9.
Cn1nc(C(C)(C)C)cc1C(=O)NCC1CCN(C(=O)C(=O)c2cc3ccccc3o2)CC1 was read as SIAE primary inactive, ABHD4 inh inactive and TCR CD3 inh inactive.
O=S(=O)(O)c1cccc2cccc(Nc3ccccc3)c12 was read as HTRA1 inhibitor inactive, SIAE primary inactive, ABHD4 inh 61.3, DAGLB inh inactive, TCR CD3 inh inactive and ABHD4 confirm inactive.
COC(=O)[C@]12C[C@H](CC(=O)N3CCSCC3)C(=O)N(CCc3ccc(OC)c(OC)c3)C1=C[C@H](C(C)C)O[C@@H]2C1CC1 was read as SIAE primary inactive and ABHD4 inh inactive.
For COc1ccc(NC(=O)C(c2cc3c(cc2[N+](=O)[O-])OCO3)N(C)C)cc1 (configuration not stated) the results were HTRA1 inhibitor inactive, SIAE primary inactive, ABHD4 inh 70.4, DAGLB inh inactive, TCR CD3 inh inactive and ABHD4 confirm inactive.
`CCOC(=O)c1sc(NC(=S)NC(=O)c2ccco2)nc1C` gave HTRA1 inhibitor inactive, SIAE primary inactive, ABHD4 inh inactive, DAGLB inh inactive and TCR CD3 inh inactive.
Screening O=C(NC(=S)NNC(=O)c1cnccn1)c1ccc(F)cc1 returned HTRA1 inhibitor inactive, SIAE primary inactive, ABHD4 inh inactive, DAGLB inh inactive and TCR CD3 inh inactive.
For O=C(O)c1ccc(N/N=C/c2ccc(-c3cc(Cl)ccc3Cl)o2)cc1 the results were HTRA1 inhibitor inactive, SIAE primary inactive, ABHD4 inh inactive, DAGLB inh inactive and TCR CD3 inh inactive.
For Cc1ccc(S(=O)(=O)Nc2nc3ccc(N)cc3s2)cc1 the results were HTRA1 inhibitor inactive, SIAE primary inactive, ABHD4 inh 49.1, DAGLB inh inactive, TCR CD3 inh inactive and ABHD4 confirm inactive.
COc1cc(NC(C)CCCNC(C)C)c2ncccc2c1OC (configuration not stated) was read as HTRA1 inhibitor inactive, SIAE primary inactive, ABHD4 inh inactive, DAGLB inh inactive and TCR CD3 inh inactive.
Screening Cc1cc2c(cc1C)N(C(=O)CSC1=NCCS1)C(C)(C)c1ssc(=S)c1-2 returned HTRA1 inhibitor inactive, SIAE primary inactive, ABHD4 inh 37.0, DAGLB inh inactive, TCR CD3 inh inactive and ABHD4 confirm inactive.
For CCN(CCNCC(O)COc1ccccc1C(C)C)c1cccc(C)c1 (configuration not stated) the results were HTRA1 inhibitor inactive, SIAE primary inactive, ABHD4 inh 31.6, DAGLB inh inactive, TCR CD3 inh inactive and ABHD4 confirm 40.8.
For O=C(Nc1ccccc1F)c1ccc2c(c1)CCN2S(=O)(=O)c1ccccc1 the results were HTRA1 inhibitor inactive, SIAE primary inactive, ABHD4 inh 79.8, DAGLB inh inactive, TCR CD3 inh inactive and ABHD4 confirm inactive.
For O=C(Cn1c(-c2cncs2)nc2ccccc21)N1CCCCC1 the results were SIAE primary inactive and ABHD4 inh inactive.
Screening CNC[C@@H](Cc1ccccc1)NC[C@@H](CC1CCCCC1)NCCCc1ccccc1 returned HTRA1 inhibitor inactive, SIAE primary inactive, ABHD4 inh 38.5, DAGLB inh inactive, TCR CD3 inh inactive and ABHD4 confirm 46.1.
`COc1ccc(C(=O)c2[nH]c(N)c(C(=O)c3c[nH]c4ccccc34)c2-c2ccc(F)c(OC)c2)cc1` gave SIAE primary inactive, ABHD4 inh inactive and TCR CD3 inh inactive.
COC(=O)c1ccc(C2N=C(c3cccs3)CC(c3ccccc3O)N2)cc1 (configuration not stated) was read as HTRA1 inhibitor inactive, SIAE primary inactive, ABHD4 inh 36.2, DAGLB inh inactive, TCR CD3 inh inactive and ABHD4 confirm inactive.
`N#Cc1ccccc1S(=O)(=O)N1CCN(c2nc(-c3cccs3)nc3ccccc23)CC1` gave SIAE primary inactive and ABHD4 inh inactive.
For COC(=O)C1=C(C)N(C)C(=NCc2ccccc2)NC1c1ccccc1 (configuration not stated) the results were SIAE primary inactive, ABHD4 inh inactive and TCR CD3 inh inactive.
